# TRPML3 ag: human mucolipin-3 channel agonism. activation, % at 3 µM. HEK293 TRPML3-YFP, Fluo-8 calcium fluorescence; 100% = the carbachol control signal. Q8TDD5. 0.29% of 220,000 active;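 active means activation above its plate's cutoff, the mean activation of the plate's test wells plus 3 SD, cut at about 12% in these data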;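 further: 0% = DMSO only wells and 100% = carbachol wells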
# Target sequence (Q8TDD5 whole entry, looked up): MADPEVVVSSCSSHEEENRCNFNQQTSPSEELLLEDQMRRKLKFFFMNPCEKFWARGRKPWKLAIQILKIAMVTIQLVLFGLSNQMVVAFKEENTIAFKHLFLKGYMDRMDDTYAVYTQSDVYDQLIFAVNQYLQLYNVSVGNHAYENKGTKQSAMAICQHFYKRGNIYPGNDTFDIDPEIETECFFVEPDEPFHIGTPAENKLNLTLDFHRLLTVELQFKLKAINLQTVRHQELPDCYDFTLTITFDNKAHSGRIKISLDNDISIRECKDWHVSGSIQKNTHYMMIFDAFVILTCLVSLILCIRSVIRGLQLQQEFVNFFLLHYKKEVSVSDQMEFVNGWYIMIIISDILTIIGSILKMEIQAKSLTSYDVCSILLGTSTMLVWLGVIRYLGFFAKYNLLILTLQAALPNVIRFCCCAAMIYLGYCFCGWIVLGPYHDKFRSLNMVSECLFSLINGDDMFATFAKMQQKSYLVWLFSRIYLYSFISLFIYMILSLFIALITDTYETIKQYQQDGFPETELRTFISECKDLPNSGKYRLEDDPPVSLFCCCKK
#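 Test system – HEK293 line with stable expression of human TRPML3-YFP channel · Control set – carbachol 87 µM final as high control (100%), DMSO as low control (0%) · Signal – Fluo-8 calcium dye fluorescence, ex 470-495, em 515-575 nm · Incubation – 1-h 37 °C dye load, 5-s basal, 120-s post-compound reads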
# TAAR1 antag: human TAAR1 antagonism; AID 624466; CHO RD-HGA16 TAAR1, Fluo-8 calcium fluorescence, antagonist; inhibition, % at 3 µM; Q96RJ0; 1.5% of 360,000 active;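 active means inhibition above a per-plate cutoff, the mean inhibition of test compounds on that plate plus 3 SD, cut at about 49% in these data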;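 further: 0% = DMSO plus EC80 beta-PEA response and 100% = DMSO alone without agonist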
#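 System: RD-HGA16 CHO cells with stable hTAAR1 and Gα16 | Probe or stimulus: EC80 β-phenethylamine stimulus | Dosing: 3 µM, single point | Times: Dye loading 75 min at 37 °C, then 30 min room temperature | Measured by: Fluo-8 calcium-sensitive fluorescence | Read-out basis: % inhibition of agonist calcium response | Replicates: n of 1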
# zfTRPN1 agonist: zebrafish TRPN1 (NompC) channel agonism; activation, % at 3 µM; HEK293 zebrafish TRPN1-YFP, Fluo-8 calcium fluorescence; 100% = response to 87 µM carbachol; AID 1424; 0.18% of 220,000 active;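 active means activation above its plate's cutoff, the mean activation of test wells on that plate plus 3 SD, cut at about 19% in these data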;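 further: 0% = DMSO alone and 100% = 87 µM carbachol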
#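 Assay system: Zebrafish TRPN1-YFP in HEK293 cells | Incubation: Dye loading 1 h at 37 °C, then 30 min room temperature | Measured by: Kinetic Fluo-8 fluorescence, ex 470-495, em 515-575 nm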
# TAAR1 ag: human TAAR1 agonism. Q96RJ0. CHO RD-HGA16 TAAR1, Fluo-8 calcium fluorescence; vehicle wells 0%, saturating PEA agonist 100%. activation, % at 3 µM. 0.99% of 360,000 active. AID 624467;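 active means activation above the mean activation of all test compounds in the run plus 3 SD, cut at about 38% in these data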
#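 Test system: RD-HGA16 (CHO) cells co-expressing Gα16 and hTAAR1; dosing: one-point dosing at 3 µM (nominal); timing: 17-24 h seeding, 75 min 37 °C dye, 30 min RT; signal: kinetic Fluo-8 calcium fluorescence; read-out basis: % activation relative to PEA EC100 response; controls: DMSO and PEA EC100; replicates: n 1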
# LANA-H2B inh: blocks KSHV LANA binding to histone H2A/H2B. Q9QR71. cell-free LANA-H2A/H2B peptide, fluorescence polarization. inhibition, % (test concentration not listed). 0.6% of 320,000 active; in the data active means inhibition mostly above about 10%, no sharp cut-off; inactive means mostly below about 6.7%
# GPR7 antagonist: human neuropeptides B/W receptor 1 antagonism. GPR7-expressing cells, fluorescence antagonist assay. P48145. 1.1% of 290,000 active. inhibition, % at 4.4 µM; in the data active means inhibition above about 16%, passing the limit was not always enough;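 further: cells stimulated with the agonist NPW; 0% = agonist with vehicle and 100% = vehicle without agonist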
# TAAR1 ag confirm: confirmation of human TAAR1 agonists; shares compounds with TAAR1 ag; CHO RD-HGA16 TAAR1, Fluo-8 calcium fluorescence; scaled: DMSO 0%, maximal phenethylamine 100%; activation, % at 3 µM; 82% of 2,400 active; AID 651783;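 active means activation above a cutoff set at the run's mean compound activation plus 3 SD, cut at about 39% in these data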
# Ga16 nonsel ag: nonselective agonism, TAAR1 counter-screen; shares compounds with TAAR1 ag; CHO-Ga16 parental, Fluo-8 calcium fluorescence; normalized to maximal ATP response, DMSO zero; activation, % at 3 µM; 50% of 2,400 active; AID 651787;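 active means activation above the run cutoff, the mean activation over all tested wells plus 3 SD, cut at about 12% in these data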;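 further: 0% = DMSO wells and 100% = maximal ATP response on the peak over basal ratio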
# TAAR1 desensitize: human TAAR1 agonist that also desensitizes the receptor; shares compounds with TAAR1 ag; CHO RD-HGA16 hTAAR1, Fluo-8 calcium, beta-PEA response inhibition; inhibition, % at 3 µM; 46% of 2,400 active;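 active means inhibition above the run cutoff, the mean inhibition of all test compounds plus 3 SD, cut at about 49% in these data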;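 further: beta-PEA stimulus applied at its EC80; loss of beta-PEA calcium signal after compound pretreatment read as receptor desensitization; 0% = DMSO with beta-PEA at EC80 and 100% = DMSO alone without agonist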
# Ga16 antag count: nonselective Ga16 antagonist in TAAR1 agonist counter-screen; shares compounds with TAAR1 ag; 39% of 2,400 active; CHO-Ga16 ATP-induced calcium, Fluo-8 fluorescence; inhibition, % at 3 µM;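 active means inhibition above the plate's mean compound inhibition plus 3 SD, computed per plate, cut at about 22% in these data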;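 further: 0% = EC80 ATP with DMSO and 100% = DMSO wells without ATP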
# The depositor's hits bear a star; · = not tested or not shown; ! = not confirmed by another sample. In the library only some 3.4% were active in any assay of this set; here they are far more common.
SMILES,TRPML3 ag,TAAR1 antag,zfTRPN1 agonist,TAAR1 ag,LANA-H2B inh,GPR7 antagonist,TAAR1 ag confirm,Ga16 nonsel ag,TAAR1 desensitize,Ga16 antag count
COc1ccc(NC(=S)N2CCCC(c3nc4ccc(C)cc4[nH]3)C2)c(OC)c1 (centres undefined),-1,-4,-1,98*,-2,14,0,1,-4,2
CCC(C)c1ccc(NC(=S)NC2CCN(Cc3ccccc3)CC2)cc1 (centres undefined),3,1,3,58*,1,2,45*,19*,39,27*
Cc1cc(C)nc(OC(C(=O)O)C(OCCc2ccccc2)(c2ccc(F)cc2)c2ccc(F)cc2)n1 (centres undefined),·,1,·,122*,4,-15,128*,90*,26,5
O=c1[nH]ncc2c3ccccc3n(Cc3cccc(Cl)c3)c12,3,27,8,54*,3,-8,4,2,11,10
CC(C)CC(C(=O)N1CCc2ccccc2C1)N1C(=O)c2ccccc2C1=O (centres undefined),-1,37,-3,75*,0,20*,77*,3,65*,15
Cc1ccc(NS(=O)(=O)c2ccc(C(=O)N3CCCCCC3)cc2)cc1,·,29,·,86*,-5,·,80*,52*,43,39*
Cc1ccc(CNC(=O)c2cccnc2Sc2cccc(Cl)c2)cc1,3,30,10,73*,-3,0,82*,40*,47,35*
Cc1ccc(N(CC(=O)N2CCCCCC2)S(=O)(=O)c2ccccc2)cc1,·,-14,·,-3,-11,4,·,·,·,·
Cc1ccc(/C=N/NC(=O)c2nnn(-c3nonc3N)c2-c2ccc3c(c2)OCO3)s1,·,42,·,82*,0,-10,97*,61*,40,20
CC(=O)Nc1ccc(NC(=O)C2CCN(S(C)(=O)=O)CC2)cc1,·,-7,·,1,·,·,·,·,·,·
Brc1cccc(-c2nc3c4ccccc4ccn3c2Cc2ccsc2)c1,·,-19,·,2,·,·,·,·,·,·
COc1ccc(C2CC(=O)C(c3ccc(C)cc3)=CN2Cc2ccccc2)cc1 (centres undefined),·,22,·,-1,·,·,·,·,·,·
CCCOC1CCCN(C(=O)c2cc(Cl)c(Cl)cc2C(=O)O)C1 (centres undefined),1,24,1,65*,2,-13,82*,4,51*,15
CN(C[C@H](Cc1ccccc1)N(C[C@H](Cc1cccc2ccccc12)N(CCc1ccccc1)N=O)N=O)N=O,·,-5,·,69*!,-3,·,46*,1,5,10
O=C(COC(=O)c1ccc(O)cc1O)NC(=O)Cc1ccccc1,·,61*,·,143*,·,·,134*,71*,88*,42*
COc1ccc(C2Nc3ccccc3C(=O)N2Cc2ccco2)cc1CN1C(=O)c2ccccc2C1=O (centres undefined),0,3,0,0,-4,10,·,·,·,·
Cc1ccc(S(=O)(=O)N2CCOC2CNC(=O)C(=O)NCCc2ccccc2)cc1 (centres undefined),1,37,1,58*,1,-10,82*,1,41,15
CC(C)CSC1=NSC2=NC(=O)/C(=C\c3coc4ccccc4c3=O)C(=N)N12,13*,107*,21*,424*,60*,-2,119*,106*,91*,82*
COc1cccc(CNC(=O)CCS(=O)(=O)c2ccc3c(c2)oc(=O)n3C)c1,·,-27,·,34,-4,-3,·,·,·,·
O=C(NCCc1ccccc1)C(=O)NCC1OCCN1S(=O)(=O)c1ccc([N+](=O)[O-])cc1 (centres undefined),3,28,3,47*,3,13,73*,2,22,9
O=C(Nc1cccc([N+](=O)[O-])c1)OCc1ccc2c(c1)OCO2,·,31,·,1,·,·,·,·,·,·
COc1cccc(-c2cccc3c2NC(=O)C3(C)Cc2cccc(F)c2)c1 (centres undefined),·,17,·,0,·,·,·,·,·,·
CCOc1cccc(-c2c(C(=O)N/N=C/c3cccs3)nnn2-c2nonc2N)c1,·,21,·,110*,-2,-6,91*,55*,38,21
CCc1ccccc1NC(=O)C1CCCN(c2nccc(C)n2)C1 (centres undefined),·,-11,·,-2,-1,-14,·,·,·,·
CC(C)C(C(=O)NCc1ccccc1)N1CCN(CCN2CCOCC2)CC1 (centres undefined),·,-11,·,0,·,·,·,·,·,·
SMILES,TRPML3 ag,TAAR1 antag,zfTRPN1 agonist,TAAR1 ag,LANA-H2B inh,GPR7 antagonist,TAAR1 ag confirm,Ga16 nonsel ag,TAAR1 desensitize,Ga16 antag count
CC(Oc1ccc(F)cc1)C(=O)Nc1ccccc1N1CCCCC1 (centres undefined),·,-11,·,0,4,-30,·,·,·,·
COc1ccccc1/C=C1\SC(=S)N(CCC(=O)Nc2cccc(O)c2)C1=O,·,81*,·,63*,-2,0,71*,33*,67*,40*
O=C(O)C1C2C=CC(C2)C1C(=O)NCCc1cccc(Cl)c1 (centres undefined),1,·,0,·,2,-9,·,1,·,10
O=C(NCc1ccccc1)[C@H]1CCCN1C(=O)[C@H]1CCCN1C(=O)c1ccc(F)c(F)c1,·,-10,·,0,·,·,·,·,·,·
O=C(NCCc1ccccc1)C(NS(=O)(=O)c1cccc2nsnc12)c1ccccc1 (centres undefined),-1,11,-1,41*,-2,-6,76*,-1,41,11
Cc1ccc(NC(=O)Cn2cnc3c(NCc4ccccc4)ncnc32)cc1C,·,-9,·,2,·,·,·,·,·,·
C[C@@H]1ON(C)[C@H]2C[C@H]3c4cc(-c5ccc(F)cc5)ccc4CCN3C[C@@H]12,·,-15,·,2,·,·,·,·,·,·
COCCN(C(=O)Cc1cccs1)C(C(=O)NCc1ccc(OC)cc1)c1ccc(C)cc1 (centres undefined),0,28,-1,14,5,-10,·,·,·,·
CC(C)C[C@H]1COc2cccc(N3CCOCC3)c2S(=O)(=O)N1,·,-5,·,-1,·,·,·,·,·,·
COC(=O)C1=C(C)N(Cc2ccccc2)C(=NCc2cccc(C(F)(F)F)c2)N[C@H]1c1cccc(C(F)(F)F)c1,·,·,·,·,0,·,·,·,·,·
O=C(O)c1ccc(N/N=C/c2ccc(-c3ccccc3)cc2)cc1,0,18,-2,2,·,2,·,·,·,·
CC1(C(=O)NCc2cccc3ccccc23)CCN1Cc1ccc(OC(F)(F)F)cc1 (centres undefined),·,16,·,1,·,·,·,·,·,·
CN(C)c1ccc(N=Nc2ccccc2C(=O)OCC(=O)NCC2CCCCC2)cc1,-1,2,-4,1,-2,-17,·,·,·,·
Oc1ccc(Br)cc1/C=N/NC(=S)NCCc1ccccc1,·,21,·,58*,-3,-33,74*,41*,45,47*
O=C(CCCc1ccccc1)Nc1cccc2c1CCCC2,-1,71*,0,55*,-7,11,6,5,9,18

# Source: PubChem BioAssay (several laboratories)
